According to ChEMBL document CHEMBL3102708, “Chartarlactams A-P, phenylspirodrimanes from the sponge-associated fungus Stachybotrys chartarum with antihyperlipidemic activities” (J Nat Prod, 2014):
Calls of active or inactive are those of the source. No cut-off for these calls is given here.

Assays:
[1] = test system: HepG2; assay: Cytotoxicity against human HepG2 cells up to 100 uM; format: cell-based
[2] = test system: HepG2; assay: Antihyperlipidemic activity in human HepG2 cells assessed as reduction of oleic acid-induced lipid accumulation at 10 uM […] measured after 6 hrs by Oil Red O staining; format: functional, cell-based
Method in brief: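 HepG2 cells were grown in DMEM with 10% FBS and penicillin/streptomycin (100 μg/mL). At 70–80% confluence they received 100 μM oleic acid for 12 h, then 10 μM compound in DMEM/100 μM oleic acid for 6 h more. Lovastatin was the positive control and DMEM/oleic acid the blank. Neutral lipid was stained with Oil Red O and read at 358 nm, n = 8, repeated in triplicate, mean ± SEM.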

[3] = test system: HepG2; assay: Antihyperlipidemic activity in human HepG2 cells assessed as reduction of oleic acid-induced intracellular total cholesterol accumulation at 10 uM […] measured after 6 hrs; format: functional, cell-based
Method in brief: (§1)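 HepG2 cells were kept in DMEM with 10% FBS and penicillin/streptomycin (100 μg/mL). At 70–80% confluence they were loaded with 100 μM oleic acid in DMEM for 12 h, then exposed to 10 μM compound in DMEM/100 μM oleic acid for a further 6 h. Lovastatin was the positive control and DMEM/oleic acid the blank. Intracellular TC and TG were measured with kits, n = 3, repeated in triplicate, mean ± SEM.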

[4] = test system: HepG2; assay: Antihyperlipidemic activity in human HepG2 cells assessed as reduction of oleic acid-induced intracellular triglyceride accumulation at 10 uM […] measured after 6 hrs; format: functional, cell-based; method in brief: as §1

Row | Structure (SMILES) | Activity [1] | Activity [2] | Activity [3] | Activity [4]
1 | C[C@@H]1CC[C@H]2C(C)(C)[C@H](O)CC[C@]2(C)[C@@]12Cc1c(O)cc3c(c1O2)C(=O)N(CCO)C3 | Non-toxic |  |  | 
2 | C[C@@H]1CC[C@H]2[C@](C)(CO)[C@H](O)CC[C@]2(C)[C@@]12Cc1c(O)cc3c(c1O2)CNC3=O | Non-toxic |  |  | 
3 | CC(=O)O[C@@H]1CC[C@@]2(C)[C@@H](CC[C@@H](C)[C@]23Cc2c(O)cc4c(c2O3)CNC4=O)C1(C)C | Non-toxic |  |  | 
4 | C[C@H]1CC[C@H]2C(C)(C)[C@H](O)CC[C@]2(C)[C@@]12Cc1c(O)cc3c(c1O2)CNC3=O | Non-toxic |  |  | 
5 | C[C@@H]1CC[C@H]2C(C)(C)[C@H](O)CC[C@]2(C)[C@@]12Cc1c(O[C@H]3O[C@H](CO)[C@@H](O)[C@H](O)[C@H]3O)cc3c(c1O2)CNC3=O | Non-toxic | Active | Active | 
6 | C[C@H]1CC[C@H]2C(C)(C)[C@H](O)CC[C@]2(C)[C@@]12Cc1c(O)cc3c(c1O2)C(=O)NC3 | Non-toxic | Active |  | Active
7 | C[C@@H]1CC[C@H]2C(C)(C)[C@H](O)CC[C@]2(C)[C@@]12Cc1c(O)cc3c(c1O2)CN(CCO)C3=O | Non-toxic |  |  | 
8 | C[C@H]1CC[C@H]2C(C)(C)[C@H](O)[C@H](O)C[C@]2(C)[C@@]12Cc1c(O)cc3c(c1O2)CNC3=O | Non-toxic |  |  | 
9 | C[C@H]1CC[C@H]2C(C)(C)[C@H](O)[C@H](O)C[C@]2(C)[C@@]12Cc1c(O)cc3c(c1O2)C(=O)NC3 | Non-toxic |  |  | 
10 | C[C@@H]1CC[C@H]2C(C)(C)[C@H](O)[C@H](O)C[C@]2(C)[C@@]12Cc1c(O)cc3c(c1O2)CN(CCO)C3=O | Non-toxic |  |  | 
11 | C[C@@H]1CC[C@H]2C(C)(C)[C@H](O)CC[C@]2(C)[C@@]12Cc1c(O)cc3c(c1O2)/C(=C1\NC(=O)c2cc(O)c4c(c21)O[C@@]1(C4)[C@@H](C)CC[C@@H]2C(C)(C)[C@@H](O)CC[C@]21C)NC3=O | Non-toxic | Active | Active | 
12 | C[C@@H]1CC[C@H]2C(C)(C)[C@H](O)CC[C@]2(C)[C@@]12Cc1c(O)cc3c(c1O2)CN(CCCCC(=O)O)C3=O | Non-toxic |  |  | 
13 | C[C@@H]1CC[C@H]2C(C)(C)[C@H](O)CC[C@]2(C)[C@@]12Cc1c(O)cc3c(c1O2)C(=O)NC3=O | Non-toxic |  |  | 
14 | C[C@@H]1CC[C@H]2C(C)(C)[C@H](O)CC[C@]2(C)[C@@]12Cc1c(O)cc3c(c1O2)CN(C(Cc1ccccc1)C(=O)O)C3=O (some centres not stated) | Non-toxic | Active | Active | Active
15 | C[C@@H]1CC[C@H]2C(C)(C)[C@H](O)[C@@H](O)C[C@]2(C)[C@@]12Cc1c(O)cc3c(c1O2)CNC3=O | Non-toxic |  |  | 
16 | CC(=O)O[C@@H]1[C@H](OC(C)=O)C[C@@]2(C)[C@@H](CC[C@@H](C)[C@]23Cc2c(O)cc4c(c2O3)CNC4=O)C1(C)C | Non-toxic |  |  | 
17 | C[C@@H]1CC[C@H]2C(C)(C)C(=O)CC[C@]2(C)[C@@]12Cc1c(O)cc3c(c1O2)CNC3=O | Non-toxic | Active | Active | Active
18 | C[C@@H]1CC[C@H]2C(C)(C)[C@H](O)[C@H](O)C[C@]2(C)[C@@]12Cc1c(O)cc3c(c1O2)CNC3=O | Non-toxic |  |  | 
19 | C[C@@H]1CC[C@H]2C(C)(C)[C@@H](O)[C@H](O)C[C@]2(C)[C@@]12Cc1c(O)cc3c(c1O2)CNC3=O | Non-toxic |  |  | 
20 | CC(=O)O[C@@H]1[C@H](O)C[C@@]2(C)[C@@H](CC[C@@H](C)[C@]23Cc2c(O)cc4c(c2O3)CNC4=O)C1(C)C | Non-toxic | Active |  | Active
21 | C[C@H]1CC[C@H]2C(C)(C)[C@H](O)CC[C@]2(C)[C@@]12Cc1c(O)cc3c(c1O2)CN(CCO)C3=O | Non-toxic | Active | Active | 
22 | C[C@@H]1CC[C@H]2C(C)(C)[C@H](O)CC[C@]2(C)[C@@]12Cc1c(O)cc3c(c1O2)C(=O)NC3 | Non-toxic | Active | Active | Active
23 | C[C@@H]1CC[C@H]2C(C)(C)[C@H](O)CC[C@]2(C)[C@@]12Cc1c(O)cc3c(c1O2)CNC3=O | Non-toxic |  |  | 
